Active and inactive are the calls of the source. The calls are words filed in the database; no cut-off is given here.

These results are taken from ChEMBL document CHEMBL2396604, “Synthesis and structure activity relationship of tetrahydroisoquinoline-based potentiators of GluN2C and GluN2D containing N-methyl-D-aspartate receptors” (J Med Chem, 2013).

Assay [1] has as its target Glutamate receptor 1 (Rattus norvegicus) (UniProt P19490). The assay can be described thus: Activity at rat recombinant GluA1 receptor expressed in Xenopus oocytes assessed as effect on glutamate-induced response by two-electrode voltage clamp technique. It counts as cell-based. The conditions noted are these: Oocyte. The essentials: (§1)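 Oocytes injected with 1–5 ng cRNA, kept in Barth's solution at 15°C for 2–5 days. Clamped at -40 mV in 90 NaCl, 1.0 KCl, 0.5 BaCl₂, 0.005 EDTA, 10 HEPES (mM), pH 7.4, 23°C. Receptors activated by 100 µM glutamate with compound co-applied. GluK2 oocytes pretreated with 10 µM concanavalin A for 10 min. DMSO 0.05–0.5% final.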
Background: In two-electrode clamp one electrode senses voltage and the other passes current.

Assay [2] deals with Glutamate receptor ionotropic, kainate 2 (Rattus norvegicus) (UniProt P42260). The assay can be described thus: Activity at rat recombinant GluK2 receptor expressed in Xenopus oocytes assessed as effect on glutamate-induced response by two-electrode voltage clamp technique. It counts as cell-based. The conditions noted are these: Oocyte. The essentials: as §1
Assay [3] deals with Glutamate NMDA receptor; Grin1/Grin2c (Rattus norvegicus, UniProt P35439+Q00961). As to the kind of experiment: Activity at rat recombinant GluN1/GluN2C receptor assessed as potentiation of glycine/glutamate-induced activation by two-electrode voltage clamp technique. The format is protein-complex assay.
For assay [4], the target named is Glutamate NMDA receptor; Grin1/Grin2b (Rattus norvegicus) (UniProt P35439+Q00960). As to the kind of experiment: Activity at rat recombinant GluN1/GluN2B receptor expressed in Xenopus oocytes assessed as potentiation of glycine/glutamate-induced effect at 100 uM by two-electrode voltage clamp technique relative to control. It counts as cell-based. The conditions noted are these: Oocyte. The essentials:
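Two-electrode voltage clamp of oocytes at -40 mV, 2–5 days after cRNA injection. Bath solution (mM) 90 NaCl, 1.0 KCl, 0.5 BaCl₂, 0.005 EDTA, 10 HEPES, pH 7.4, 23°C. Compound applied with 100 µM glutamate plus 30 µM glycine; DMSO 0.05–0.5% final. Current expressed as percent of response without compound. For GluN2A, some oocytes were pretreated with 50 µM BAPTA-AM for 10 min or injected with K-BAPTA.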

Assay [5] addresses Ionotropic glutamate receptor NMDA 1/2D (Rattus norvegicus, UniProt P35439+Q62645). The assay can be described thus: Activity at rat recombinant GluN1/GluN2D receptor assessed as potentiation of glycine/glutamate-induced activation by two-electrode voltage clamp technique. The format is protein-complex assay.

Chain of Ionotropic glutamate receptor NMDA 1/2D (Q62645 whole entry, other chains not shown): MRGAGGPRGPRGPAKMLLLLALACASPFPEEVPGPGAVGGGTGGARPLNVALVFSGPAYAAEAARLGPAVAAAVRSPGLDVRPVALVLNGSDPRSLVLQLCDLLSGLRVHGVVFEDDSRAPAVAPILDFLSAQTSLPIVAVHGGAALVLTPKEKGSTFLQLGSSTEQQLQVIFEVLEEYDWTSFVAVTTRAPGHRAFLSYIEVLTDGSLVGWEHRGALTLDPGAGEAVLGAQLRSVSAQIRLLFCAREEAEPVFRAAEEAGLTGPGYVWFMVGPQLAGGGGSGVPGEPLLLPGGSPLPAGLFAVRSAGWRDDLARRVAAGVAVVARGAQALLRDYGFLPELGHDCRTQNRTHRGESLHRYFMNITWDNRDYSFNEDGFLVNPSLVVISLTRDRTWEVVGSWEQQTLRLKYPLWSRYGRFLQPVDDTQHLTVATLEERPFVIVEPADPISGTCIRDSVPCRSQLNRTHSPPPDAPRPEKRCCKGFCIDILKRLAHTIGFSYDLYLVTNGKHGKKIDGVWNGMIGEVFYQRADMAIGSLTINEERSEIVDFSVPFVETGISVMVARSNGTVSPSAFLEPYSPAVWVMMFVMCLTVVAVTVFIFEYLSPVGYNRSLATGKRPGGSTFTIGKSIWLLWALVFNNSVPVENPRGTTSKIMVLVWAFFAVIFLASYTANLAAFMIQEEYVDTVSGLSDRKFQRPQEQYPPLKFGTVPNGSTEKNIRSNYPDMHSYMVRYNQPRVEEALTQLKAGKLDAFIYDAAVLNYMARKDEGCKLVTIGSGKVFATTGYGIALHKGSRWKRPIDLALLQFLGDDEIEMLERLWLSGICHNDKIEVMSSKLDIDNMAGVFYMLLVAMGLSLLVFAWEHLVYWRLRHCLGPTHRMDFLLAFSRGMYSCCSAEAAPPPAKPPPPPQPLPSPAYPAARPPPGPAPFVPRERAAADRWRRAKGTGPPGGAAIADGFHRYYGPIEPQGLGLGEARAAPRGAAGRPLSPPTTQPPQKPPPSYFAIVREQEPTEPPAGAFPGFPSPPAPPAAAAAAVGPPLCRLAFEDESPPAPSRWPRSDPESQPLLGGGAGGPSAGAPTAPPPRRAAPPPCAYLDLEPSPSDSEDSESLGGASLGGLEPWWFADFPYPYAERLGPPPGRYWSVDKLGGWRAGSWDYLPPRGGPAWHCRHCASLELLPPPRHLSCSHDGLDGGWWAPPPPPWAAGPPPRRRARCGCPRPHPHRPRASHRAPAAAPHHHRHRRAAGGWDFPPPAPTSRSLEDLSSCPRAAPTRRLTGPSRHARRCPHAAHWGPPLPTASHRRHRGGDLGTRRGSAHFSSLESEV
Chain of Glutamate receptor ionotropic, kainate 2 (Rattus norvegicus) (P42260 whole entry): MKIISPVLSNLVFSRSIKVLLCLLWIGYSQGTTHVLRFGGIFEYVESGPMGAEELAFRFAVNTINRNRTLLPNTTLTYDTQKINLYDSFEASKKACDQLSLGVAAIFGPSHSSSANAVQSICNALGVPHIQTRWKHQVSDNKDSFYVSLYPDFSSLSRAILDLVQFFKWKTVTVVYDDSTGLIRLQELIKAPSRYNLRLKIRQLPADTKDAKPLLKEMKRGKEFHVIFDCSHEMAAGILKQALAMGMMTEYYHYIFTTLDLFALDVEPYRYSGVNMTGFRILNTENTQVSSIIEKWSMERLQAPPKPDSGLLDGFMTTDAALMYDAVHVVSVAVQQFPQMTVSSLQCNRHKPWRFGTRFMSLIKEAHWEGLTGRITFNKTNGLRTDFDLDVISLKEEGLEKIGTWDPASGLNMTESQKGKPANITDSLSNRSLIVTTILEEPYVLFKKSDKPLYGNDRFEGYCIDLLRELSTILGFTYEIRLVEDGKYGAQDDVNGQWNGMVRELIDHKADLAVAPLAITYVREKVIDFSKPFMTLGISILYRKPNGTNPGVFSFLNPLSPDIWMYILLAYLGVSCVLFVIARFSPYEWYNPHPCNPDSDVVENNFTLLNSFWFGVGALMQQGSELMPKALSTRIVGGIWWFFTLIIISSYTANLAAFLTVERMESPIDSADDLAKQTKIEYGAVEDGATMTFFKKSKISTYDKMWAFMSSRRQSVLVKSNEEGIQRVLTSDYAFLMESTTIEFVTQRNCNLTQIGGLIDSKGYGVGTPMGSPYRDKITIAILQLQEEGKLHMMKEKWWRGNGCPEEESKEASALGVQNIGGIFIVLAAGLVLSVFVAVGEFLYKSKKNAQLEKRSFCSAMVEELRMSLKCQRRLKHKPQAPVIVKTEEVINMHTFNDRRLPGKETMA
Chain of Glutamate receptor 1 (Rattus norvegicus) (P19490 whole entry): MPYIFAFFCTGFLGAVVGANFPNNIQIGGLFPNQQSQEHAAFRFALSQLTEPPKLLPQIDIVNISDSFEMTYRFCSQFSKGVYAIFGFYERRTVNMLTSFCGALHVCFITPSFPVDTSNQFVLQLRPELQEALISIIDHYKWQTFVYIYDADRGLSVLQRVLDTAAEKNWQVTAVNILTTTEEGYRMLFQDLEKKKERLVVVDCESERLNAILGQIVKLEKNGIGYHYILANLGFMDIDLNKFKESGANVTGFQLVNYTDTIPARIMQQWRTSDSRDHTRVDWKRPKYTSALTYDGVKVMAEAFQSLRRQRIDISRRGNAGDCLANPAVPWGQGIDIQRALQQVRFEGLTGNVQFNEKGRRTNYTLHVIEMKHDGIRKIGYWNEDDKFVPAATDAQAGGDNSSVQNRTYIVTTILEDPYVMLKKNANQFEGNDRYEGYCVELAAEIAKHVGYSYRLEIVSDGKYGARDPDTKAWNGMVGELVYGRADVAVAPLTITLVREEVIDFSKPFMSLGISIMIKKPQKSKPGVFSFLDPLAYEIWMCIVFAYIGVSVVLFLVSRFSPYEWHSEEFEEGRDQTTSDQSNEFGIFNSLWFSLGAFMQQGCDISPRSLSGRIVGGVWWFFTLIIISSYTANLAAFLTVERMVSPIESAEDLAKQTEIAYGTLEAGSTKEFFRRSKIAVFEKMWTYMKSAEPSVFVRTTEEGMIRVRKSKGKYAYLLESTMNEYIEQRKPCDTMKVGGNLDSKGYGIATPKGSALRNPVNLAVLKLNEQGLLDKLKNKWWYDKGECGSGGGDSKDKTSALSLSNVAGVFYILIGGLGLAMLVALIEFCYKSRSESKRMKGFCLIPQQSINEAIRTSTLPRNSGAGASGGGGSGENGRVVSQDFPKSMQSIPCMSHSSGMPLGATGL
Chain of Glutamate NMDA receptor; Grin1/Grin2c (Q00961 whole entry, other chains not shown): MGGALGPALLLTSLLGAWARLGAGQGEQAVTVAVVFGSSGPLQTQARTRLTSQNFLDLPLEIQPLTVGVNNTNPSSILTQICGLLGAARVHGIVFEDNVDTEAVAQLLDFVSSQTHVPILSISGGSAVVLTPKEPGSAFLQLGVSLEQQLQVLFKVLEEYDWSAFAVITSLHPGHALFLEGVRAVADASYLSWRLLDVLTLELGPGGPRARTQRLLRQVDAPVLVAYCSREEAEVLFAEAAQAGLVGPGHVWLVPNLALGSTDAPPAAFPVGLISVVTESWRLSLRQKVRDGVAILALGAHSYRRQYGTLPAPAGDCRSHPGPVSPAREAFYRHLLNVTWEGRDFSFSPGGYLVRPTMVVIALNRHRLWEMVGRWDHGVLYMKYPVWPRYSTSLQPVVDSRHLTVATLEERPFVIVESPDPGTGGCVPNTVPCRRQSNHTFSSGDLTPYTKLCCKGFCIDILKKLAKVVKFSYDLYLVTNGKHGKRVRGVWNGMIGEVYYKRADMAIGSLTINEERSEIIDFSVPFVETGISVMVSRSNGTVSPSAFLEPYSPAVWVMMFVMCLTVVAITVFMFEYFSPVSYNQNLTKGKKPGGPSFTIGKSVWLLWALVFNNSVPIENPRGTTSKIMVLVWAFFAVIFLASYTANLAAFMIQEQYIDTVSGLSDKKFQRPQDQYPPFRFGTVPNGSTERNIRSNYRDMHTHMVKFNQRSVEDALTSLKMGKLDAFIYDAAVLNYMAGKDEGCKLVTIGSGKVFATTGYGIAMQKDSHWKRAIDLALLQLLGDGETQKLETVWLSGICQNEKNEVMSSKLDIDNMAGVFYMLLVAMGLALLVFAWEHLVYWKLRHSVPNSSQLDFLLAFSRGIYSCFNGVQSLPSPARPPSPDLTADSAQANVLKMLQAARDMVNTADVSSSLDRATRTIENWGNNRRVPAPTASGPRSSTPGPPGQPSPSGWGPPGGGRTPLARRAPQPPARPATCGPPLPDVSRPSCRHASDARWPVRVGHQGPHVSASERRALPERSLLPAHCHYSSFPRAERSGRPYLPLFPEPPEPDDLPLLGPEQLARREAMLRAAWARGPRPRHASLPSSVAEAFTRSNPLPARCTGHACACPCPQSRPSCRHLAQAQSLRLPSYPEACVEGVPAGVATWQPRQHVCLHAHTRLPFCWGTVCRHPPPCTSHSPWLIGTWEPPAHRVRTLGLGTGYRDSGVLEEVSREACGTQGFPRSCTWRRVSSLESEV

`COc1cc2c(cc1OC)CN(C(=O)c1ccccc1)CC2`: the outcome in assay [1] was inactive.

Consider `COc1ccc(OCC2c3cc(OC)c(OC)cc3CCN2C(=O)c2ccccc2)cc1` (racemic), for which the result in assay [2] and in assay [1] was inactive. For the same compound, the EC50 amounted to 12 µM in assay [3] and 11 µM in assay [5]. In addition, in assay [4], the result was Active.

Consider `COc1ccc(OCC2c3cc(OC)c(OC)cc3CCN2C(=O)c2cccc(C)c2)cc1` (racemic), for which the EC50 in assay [3] was 6.2 µM; in assay [5], 5.5 µM.

For the compound `COc1ccc(OCC2c3cc(OC)c(OC)cc3CCN2C(=O)c2ccc(Cl)cc2)cc1` (racemic), the EC50 in assay [3] turned out to be 4.1 µM.

Take `COc1ccc(OCC2c3cc(OC)c(OC)cc3CCN2C(=O)c2cccc(Br)c2)cc1` (racemic): the outcome in assay [2] and in assay [1] was inactive. The figures for the EC50 in assay [3] and in assay [5] were 0.9 µM and 2.2 µM, respectively.

Regarding `COc1ccc(OCC2c3cc(OC)c(OC)cc3CCN2C(=O)c2cccc(OC)c2)cc1` (racemic), the values for the EC50 in assay [3] and in assay [5] were 5.8 µM and 12 µM, respectively. Also, in assay [4], the result was Active.

For the compound `COc1ccc(OCC2c3cc(OC)c(OC)cc3CCN2C(=O)c2ccc(Cl)c(Cl)c2)cc1` (racemic), the EC50 in assay [3] was found to be 21 µM; in assay [5], 24 µM.

Turning to `COc1ccc(OCC2c3cc(OC)c(OC)cc3CCN2C(=O)c2cccc(Cl)c2Cl)cc1` (racemic), in assay [3], the EC50 was 1.4 µM.

`COc1ccc(OCC2c3cc(OC)c(OC)cc3CCN2C(=S)Nc2cccc(C)c2)cc1` (racemic): the EC50 in assay [3] was determined as 5.2 µM; in assay [5], 4.9 µM.

`COc1ccc(/C=C/C2c3cc(OC)c(OC)cc3CCN2C(=O)c2ccccc2)cc1` (racemic): the concentration giving a half-maximal response (EC50) in assay [3] and in assay [5] was 35 µM throughout. Besides, the outcome in assay [1] was inactive.

For `COc1ccc(/C=C/C2c3cc(OC)c(OC)cc3CCN2C(=O)c2cccc(Cl)c2)cc1` (racemic), the EC50 was found to be 1.1 µM in assay [3] and 1.3 µM in assay [5].

In the case of `COc1ccc(/C=C/C2c3cc(OC)c(OC)cc3CCN2C(=O)c2cccc(Br)c2)cc1` (racemic), the EC50 in assay [3] and in assay [5] was 2.8 µM in each case. The result in assay [1] was inactive.

For the compound `COc1ccc(/C=C/C2c3ccc(OC)cc3CCN2C(=O)c2cccc(Cl)c2)cc1` (racemic), the 50% effective concentration (EC50) in assay [3] and in assay [5] was 1 µM in each case. Also, in assay [1], the outcome was inactive.

On to `COc1ccc(OCC2c3cc(OC)c(OC)cc3CCN2C(=O)c2cc(Cl)cc(Cl)c2)cc1` (racemic), for which the 50% effective concentration (EC50) in assay [3] was 4.8 µM; in assay [5] it was 1.9 µM. In assay [1], the result was inactive.

Turning to `COc1ccc(OCC2c3cc(OC)c(OC)cc3CCN2C(=O)c2ccc(F)c(Cl)c2)cc1` (racemic), the EC50 in assay [3] and in assay [5] was 5.3 µM in each case.

For `COc1ccc(OCC2c3cc(OC)c(OC)cc3CCN2C(=O)c2cccc(F)c2)cc1` (racemic), the result in assay [2] and in assay [1] was inactive. The EC50 in assay [3] was 7.2 µM; in assay [5] it was 7 µM.

Consider `COc1ccc(OCC2c3cc(OC)c(OC)cc3CCN2C(=O)c2cccc(I)c2)cc1` (racemic), for which the EC50 in assay [3] was determined as 4 µM; in assay [5], 4.9 µM.

For the compound `COc1ccc(OCC2c3cc(OC)c(OC)cc3CCN2C(=O)c2cccc(-c3ccccc3)c2)cc1` (racemic), the EC50 is 2.9 µM in assay [3] and 3.6 µM in assay [5].

Take `COc1ccc(OCC2c3cc(OC)c(OC)cc3CCN2C(=O)c2cccc(CCl)c2)cc1` (racemic): in assay [3], the concentration giving a half-maximal response (EC50) turned out to be 17 µM. Besides, in assay [1], the result was inactive. The result in assay [4] was Active.

`COc1ccc(OCC2c3cc(OC)c(OC)cc3CCN2C(=O)c2cccc(C(Cl)Cl)c2)cc1` (racemic): the EC50 in assay [3] worked out at 3.7 µM; in assay [5], 5.4 µM.

As for `COc1ccc(OCC2c3cc(OC)c(OC)cc3CCN2C(=O)c2cccc(C#N)c2)cc1` (racemic), the EC50 in assay [3] came out at 29 µM; in assay [5], 7.7 µM. For the same compound, the result in assay [1] was inactive.

Turning to `COc1ccc(OCC2c3cc(OC)c(OC)cc3CCN2C(=O)c2cccs2)cc1` (racemic), the EC50 in assay [3] is 9 µM.

Regarding `COc1cc2c(cc1OC)C(COc1ccc(SC)cc1)N(C(=O)c1cccc(Cl)c1)CC2` (racemic), the EC50 in assay [3] was determined as 5.1 µM; in assay [5], 5.3 µM.

Regarding `CCc1ccc(OCC2c3cc(OC)c(OC)cc3CCN2C(=O)c2ccccc2)cc1` (racemic), in assay [3], the EC50 was determined as 23 µM.

On to `COc1cc2c(cc1OC)C(COc1ccc(N(C)C)cc1)N(C(=O)c1cccc(Cl)c1)CC2` (racemic), for which the EC50 in assay [3] was 35 µM.

On to `COc1cc2c(cc1OC)C(COc1ccc(N(C)C)cc1)N(C(=O)c1cccc(Br)c1)CC2` (racemic), for which the EC50 in assay [3] came out at 12 µM.

As to `COc1ccc(OCC2c3cc4c(cc3CCN2C(=O)c2cccc(Cl)c2)OCO4)cc1` (racemic), the EC50 in assay [3] worked out at 16 µM; in assay [5] it was 7.4 µM. In addition, the result in assay [1] was inactive.

Turning to `COc1ccc(OCC2c3cc4c(cc3CCN2C(=O)c2cccc(Br)c2)OCO4)cc1` (racemic), the figures for the EC50 in assay [3] and in assay [5] were 3.2 µM and 3.4 µM, respectively.

Take `COc1ccc(OCC2c3c(cc(OC)cc3OC)CCN2C(=O)c2ccccc2)cc1` (racemic): the results for the EC50 in assay [3] and in assay [5] were 10 µM and 14 µM, respectively.

Take `COc1ccc(OCC2c3c(cc(OC)cc3OC)CCN2C(=O)c2cccc(Cl)c2)cc1` (racemic): the EC50 in assay [5] was 9.2 µM.

With `COc1ccc(OCC2c3c(cc(OC)cc3OC)CCN2C(=O)c2cccc(Br)c2)cc1` (racemic), the EC50 in assay [3] is 9 µM; in assay [5] it was 7.8 µM.

For `COc1ccc(OCC2c3ccc(OC)cc3CCN2C(=O)c2ccccc2)cc1` (racemic), the EC50 in assay [3] came out at 7.5 µM; in assay [5], 5.7 µM.

As for `COc1ccc(OCC2c3ccc(OC)cc3CCN2C(=O)c2cccc(Br)c2)cc1` (racemic), the EC50 in assay [3] amounted to 2 µM; in assay [5], 2.9 µM. Moreover, in assay [1], the result was inactive.

Turning to `COc1ccc(OCC2c3ccc(OC)cc3CCN2C(=O)c2cccc(C(C)=O)c2)cc1` (racemic), the EC50 in assay [3] came to 21 µM; in assay [5], 32 µM.

As to `COc1ccc(OCC2c3cc(C)c(C)cc3CCN2C(=O)c2cccc(Cl)c2)cc1` (racemic), the EC50 in assay [3] was 1.4 µM; in assay [5] it was 1.5 µM.

On to `COc1ccc(OCC2c3cc(C)c(C)cc3CCN2C(=O)c2cccc(Br)c2)cc1` (racemic), for which the EC50 in assay [3] worked out at 0.9 µM; in assay [5], 1.1 µM.

As to `COc1ccc(OCC2c3ccc(C)cc3CCN2C(=O)c2ccccc2)cc1` (racemic), the EC50 in assay [3] was 24 µM.

On to `COc1ccc(OCC2c3ccc(C)cc3CCN2C(=O)c2cccc(Cl)c2)cc1` (racemic), for which the EC50 in assay [3] is 5 µM; in assay [5] it was 4.7 µM.

As to `COc1ccc(OCC2c3ccc(C)cc3CCN2C(=O)c2cccc(Br)c2)cc1` (racemic), the EC50 in assay [3] was found to be 3.2 µM; in assay [5], 3.6 µM.

Consider `COc1ccc(OCC2c3ccc(OCc4ccccc4)cc3CCN2C(=O)c2ccccc2)cc1` (racemic), for which the results for the 50% effective concentration (EC50) in assay [3] and in assay [5] were 0.7 µM and 2.3 µM, respectively.

With `COc1ccc(OCC2c3ccc(OCc4ccccc4)cc3CCN2C(=O)c2cccc(Cl)c2)cc1` (racemic), the EC50 in assay [3] and in assay [5] was 0.4 µM each time.

For `COc1ccc(CCC2c3cc(OC)c(OC)cc3CCN2C(=O)c2cccc(Br)c2)cc1` (racemic), the EC50 was 11 µM in assay [3] and 15 µM in assay [5]. Further, in assay [1], the outcome was inactive.

As to `COc1ccc(/C=C/C2c3ccc(OC)cc3CCN2C(=O)c2cccc(Br)c2)cc1` (racemic), the EC50 in assay [3] turned out to be 1.5 µM; in assay [5] it was 1.7 µM. Moreover, the outcome in assay [1] was inactive.

Turning to `CCOc1ccc(OCC2c3cc(OC)c(OC)cc3CCN2C(=O)c2cccc(Br)c2)cc1` (racemic), in assay [4], the outcome was Active.

Take `CCOc1ccc(OCC2c3cc(OC)c(OC)cc3CCN2C(=O)c2cccc(Cl)c2)cc1` (racemic): in assay [4], the outcome was Active.

Regarding `COC(=O)c1ccc(OCC2c3cc(OC)c(OC)cc3CCN2C(=O)c2cccc(Cl)c2)cc1` (racemic), in assay [4], the result was Active.

In the case of `COc1ccc(CCC2c3cc(OC)c(OC)cc3CCN2C(=O)c2cccc(Cl)c2)cc1` (racemic), the result in assay [1] was inactive.

Take `COc1ccc(OCC2c3cc(OC)c(OC)cc3CCN2C(=O)CN2CCOCC2)cc1` (racemic): the outcome in assay [1] was inactive.

Regarding `COc1ccc(OCC2c3cc(OC)c(OC)cc3CCN2C(=O)N2CCOCC2)cc1` (racemic), in assay [4], the result was Active.

Regarding `COc1ccc(OCC2c3ccc(OC)cc3CCN2C(=O)c2cccc(Cl)c2)cc1` (racemic), the result in assay [1] was inactive.

Broadly, the EC50 is the concentration that produces a half-maximal response.
